Measurements: ChEMBL document CHEMBL4513216, “Probing the Open Global Health Chemical Diversity Library for Multistage-Active Starting Points for Next-Generation Antimalarials” (ACS Infect Dis, 2020)

Assay: Toxicity liver stage against HepG2, at 10uM
Format: cell-based
Parameters: test concentration 10 uM, cell line HepG2-A16-CD81EGFP
Conditions: human, HepG2-A16-CD81EGFP cells; read-out: INHIBITION
Method in brief: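 Uninfected HepG2-A16-CD81EGFP cells, 3 × 10^3 per well, 1536-well, plated on prespotted compound at 10 μM final, parasite-free screening media added to match infected plates; puromycin 10 μM positive, DMSO 0.5% negative; run in parallel with 48 h PbLuc assay at 37 °C, 5% CO2; viability by CellTiter-Glo luminescence, normalized to controls.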

Compound | cytotoxicity at 10 µM [%]
COCCCNC(=O)c1cc(-c2ccc(OC)cc2)nn1C | 1.54
Cc1nnc2ccc(OCCNS(=O)(=O)c3cccs3)nn12 | -12.1
O=C(c1ccc(F)cc1F)N(CC(F)(F)F)C1CCOCC1 | 1.24
O=C(c1ccnnc1)N1CCO[C@H]2[C@@H](OCc3cccnc3)CC[C@@H]21 | 2.93
COc1nn(C)c2c1CCCN(C(=O)c1ccccc1F)C2 | 11.5
O=C1COC2(CCN(S(=O)(=O)C3CC3)CC2)CN1c1ccsc1 | 6.12
CCn1c(SCC(=O)N2CCOCC2)nc2cc(C)[nH]c2c1=O | 7.72
O=C(c1ccc2c(c1)OCO2)N1CCCSCC1CN1CCCC1 (centres undefined) | 6.95
CCn1c(=O)c2cc(S(N)(=O)=O)ccc2n(CC)c1=O | -13.4
CC(C)c1cc2c(s1)NC(c1ccccn1)NC2=O (centres undefined) | -0.378
CCCC(=O)NCCCn1ncc2c(C)cccc21 | 8.6
CC(C)CNC(=O)c1nnsc1-c1ccccc1 | 10.3
COCC(=O)N1CC(c2csc(NC(C)=O)n2)C1 | -8.8
CC1(C(=O)N2CCOCC2)CN(Cc2cccnc2)CCO1 (centres undefined) | -9
Cc1c(C(=O)N2CCCC(n3nnc4cc(F)ccc43)C2)cnn1C (centres undefined) | -18.3
O=C(CNC(=O)C1(c2ccc(F)cc2F)CCC1)Nc1ccccn1 | -16.5
Cc1ncc2c(n1)CN(CC1CCCCO1)CC2 (centres undefined) | -2.3
Cc1ccc(CC(=O)NCC(O)c2cccc(C(F)(F)F)c2)cn1 (centres undefined) | -18.6
Cc1ncccc1NS(=O)(=O)Cc1cccc(F)c1 | 2.43
O=C1CSc2ccc(C(=O)N3CCCC(n4cccn4)C3)cc2N1 (centres undefined) | -6.65
Cc1cc(C)n(CC(C)CNC(=O)NCc2ccco2)n1 (centres undefined) | -2.58
CC(C)N(C)C(=O)C1CSCN1S(=O)(=O)c1ccccc1F (centres undefined) | 8.65
Cc1ccc(C(F)(F)F)cc1NC(=O)C1CCCN1 (centres undefined) | 4.28

Compound | cytotoxicity at 10 µM [%]
CCOCCN1CCN(c2ccc(C#N)cn2)CC1CC (centres undefined) | 1.02
CCn1cnnc1CNS(=O)(=O)N1CCCC1c1ccc(C)o1 (centres undefined) | -144
Cc1ccc(NC(=O)NCC2CCS(=O)(=O)C2)cc1Cl (centres undefined) | 6.93
CCN(CC)c1ccc(CNC(=O)N2CCC(C#N)CC2)cc1 | -11.4
Cc1nc(C(=O)N(C)CC(F)(F)C(F)(F)F)c2ccccn12 | 2.56
CC(C)c1csc(C(=O)N(C)c2ccc(Br)cn2)n1 | 3.33
CN1C(=O)CCc2cc(NS(=O)(=O)Cc3cccc(F)c3)ccc21 | 3.6
O=C1CC2(CCSC2)C(=O)N1Cc1coc(-c2cccc(F)c2)n1 (centres undefined) | -0.237
COc1cc(C)ccc1OCCC(=O)N1CCC(N2CC=CC2)C1 (centres undefined) | 6.99
CN(Cc1ccc(C#N)cc1)CC1CCS(=O)(=O)C1 (centres undefined) | -5.78
Cn1cc(C(=O)N2CCCC2c2ccc3c(c2)OCO3)ccc1=O (centres undefined) | -14.8
CCOCCCC(=O)NCc1ccnc(N2CCN(C)CC2)c1 | -10.9
CCN(Cc1ccco1)C(C)c1nc(C(C)(C)C)no1 (centres undefined) | 0.623
CNS(=O)(=O)CC(=O)N1CCCc2cc(Br)ccc21 | -12.5
CC(C)(C(=O)NCCCC(N)=O)c1cccc(Br)c1 | 4.23
O=C(Nc1cccc(F)c1)C1CCN(Cc2noc(C3CC3)n2)CC1 | 13.2
CCc1nccn1C1CCCN(C(=O)c2ccn(C)c(=O)c2)C1 (centres undefined) | 17
CCCS(=O)(=O)N1CCC(NC(=O)c2cc(CC)c(C)s2)CC1 | -4.61
CCCN(C1CCc2ccccc2C1)S(C)(=O)=O (centres undefined) | 0.595
NC(=O)COc1cccc(C(=O)NCc2ccc(Cl)s2)c1 | -0.935
N#Cc1cccc(OCCN2CCCC2C(=O)NCC(F)(F)F)c1 (centres undefined) | -5.88
Cc1ccc(O)c(CNC2CCc3nc(C)nn3C2)n1 (centres undefined) | -1.08
Cc1cc(=O)n(C)cc1NC(=O)CC1CCC1 | -9.64

Compound | cytotoxicity at 10 µM [%]
CN(C(=O)CN1CCCC1c1cnn(C)c1)C(C)(C)C#N (centres undefined) | -1.37
O=C(NCCc1ccccn1)N1CCSC2(CCCCC2)C1 | -18.6
CCN(Cc1ccoc1)C(C(N)=O)c1cccc(Br)c1 (centres undefined) | 2.34
Cc1cccnc1CNC(=O)NC(C)Cc1c(C)nn(C)c1C (centres undefined) | 3.92
CCOCC(=O)N1CC(=O)Nc2cc(Br)ccc21 | 8.09
Cc1noc(CNC(=O)[C@@H](C)NC(=O)OC(C)(C)C)n1 | 4.91
N#Cc1ccc(OCCN2CCNC(=O)C2c2cccs2)cc1 (centres undefined) | -2.62
CCSc1ccc(C(C)NC(=O)CCS(C)(=O)=O)cc1 (centres undefined) | 2.18
CC(C)N(Cc1cccnc1)C(=O)CSc1ccc(C#N)cc1 | 3.18
O=C(NCc1cccnc1N1CCCCC1)c1ccc2cc[nH]c2c1 | 4.1
CCc1cc(C(=O)N2CCc3c(ncn3CCc3ccccc3)C2)[nH]n1 | -3.64
CC(Nc1ccc(CCN2CCOCC2)cc1)C(=O)N(C)CCC#N (centres undefined) | -8.93
O=S(=O)(CC1CCOCC1)NCc1ccnc(O)c1 | -5.47
CCOC(C)c1noc(CN(C)C(=O)c2cc3ccccn3c2)n1 (centres undefined) | 7.17
CS(=O)(=O)NCC(=O)NC1CCc2nccn2C1 (centres undefined) | 16.2
Cn1cccc1C1CCCN1C(=O)NCCCn1cccn1 (centres undefined) | 19.2
CN1CCN(c2ccc(C(=O)N3CCCC(c4ncc[nH]4)C3)cc2)CC1 (centres undefined) | 4.15
COCC(C)NCc1ccc2[nH]c(C)c(C)c2c1 (centres undefined) | -3.06
O=C(c1ccc2nccnc2c1)N1C[C@@H](CN2CCCC2)[C@@H](CO)C1 | 4.23
O=C(c1cncc(NCC2COc3ccccc3C2)n1)N1CCOCC1 (centres undefined) | -3.37
CSc1ccccc1C(=O)N(C)C1CCCN(CCc2ccccc2)C1 (centres undefined) | -8.52
Cc1cccc(C(C(=O)N(C)Cc2cc(C)no2)N(C)C)c1 (centres undefined) | 4.94
CCn1cc(CN2CCC3(CC2)c2ccccc2CC3O)cn1 (centres undefined) | 5.54

Compound | cytotoxicity at 10 µM [%]
CC(C)(C)N1CC(c2ncc(-c3ccc4c(c3)OCCO4)[nH]2)CC1=O (centres undefined) | 6.19
O=C(CSCC1CC1)N1CCCC(c2nccn2Cc2cccnc2)C1 (centres undefined) | 3.86
Cc1ccc(N2CCN(C(=O)CCc3ccc(O)cc3)CC2=O)cc1 | -2.36
COc1cccc(-c2cnnc(N(C)CCC3CCCCO3)n2)c1 (centres undefined) | 12.7
Cn1cnnc1C1CCCN(Cc2nc(Cc3ccccc3)no2)C1 (centres undefined) | -4.29
COCCN(C)CC(=O)N1C[C@@H](C)[C@](O)(C(C)C)C1 | 4.9
Cc1[nH]ccc1C(=O)N1CCCC(c2ccc(C(=O)O)cc2)C1 (centres undefined) | -0.591
COc1ccc(OC)c(C2CCN(CC(C)(C)N3CCOCC3)C2)c1 (centres undefined) | -0.359
C=C(C)COc1ccccc1CN1CCC(C(=O)NCC)C1 (centres undefined) | 11.6
CC(C)C[C@H](NCc1cc(O)c2cccc(F)c2n1)C(N)=O | 5.71
Cn1cccc1-c1cc(C(=O)N2CCCC2C(F)(F)F)[nH]n1 (centres undefined) | -0.968
CC(C)[C@H]1CN(C(=O)CC2CCC2)C[C@@H]1N(C)C | 8.91
O=C(CSCC1CC1)N1CCCC(c2nccn2Cc2ccccn2)C1 (centres undefined) | 1.34
O=C1NCC2(CCCN(c3ncnc4c3CCC4)CC2)O1 (centres undefined) | -0.718
O=C(C1CC(=O)N(c2ccccc2)C1)N1CCC2(CC1)OCCO2 (centres undefined) | 1.87
CC1CCCN(CCNC(=O)c2ccn(-c3ccc(F)cc3)n2)C1 (centres undefined) | -0.734
O=C(CN1C=Nc2ccccc2S1(=O)=O)NCc1ccccc1F | -3.73
CN(C)c1ccc(C(=O)N2CCCC(n3cccn3)C2)nn1 (centres undefined) | -4.43
Cc1cnc2c(S(=O)(=O)NCC3CCOC3)cccc2c1 (centres undefined) | -6.94
CC(C)(C)c1ncc(C(=O)NC(C(N)=O)c2ccccc2)s1 (centres undefined) | -1.96
Cc1cc(NC(=O)CN(C)C2CCCN(c3cccnn3)C2)on1 (centres undefined) | -5.93
CN(C)c1ccc(C(=O)N2CCCC2c2noc(C3CC3)n2)nn1 (centres undefined) | -8.36
CC(=O)N(Cc1ncc(C(C)C)o1)C1CCN(Cc2cc(C)on2)C1 (centres undefined) | -6.78

Compound | cytotoxicity at 10 µM [%]
CN(Cc1noc(C2CC2)n1)C1CCN(Cc2ncc[nH]2)C1 (centres undefined) | -1.87
CCc1cc(CNC(=O)N2CCC(Cc3cnn(C)c3)C2)on1 (centres undefined) | -6.04
CNc1nc(CNC(=O)Nc2cccc(Cl)c2OC)cs1 | -12.4
Cc1cnn(CCNCc2nnc(Cc3ccccc3)o2)c1 | -8.63
CC(C(=O)NCCOc1ccccc1)n1cncn1 (centres undefined) | -6.85
COCCCN1CCCC1c1noc(C2CC2)n1 (centres undefined) | -11.5
CNC(=O)COc1ccc(CNCc2c(C)nn(C)c2N(C)C)cc1 | -5.92
OC(CNCCn1cccn1)c1ccc(C(F)(F)F)cc1 (centres undefined) | -5.4
Cc1nn(C)c(C)c1C1CCCN1C(=O)c1cnccn1 (centres undefined) | -15.7
Cn1cc(C(=O)CC2CCCN2C(=O)c2coc3ccccc23)cn1 (centres undefined) | -0.65
CCNC(c1ccc(Cl)cc1)c1cccnc1 (centres undefined) | 5.71
CS(=O)(=O)NCC1CCCN(C(=O)COCC(F)(F)F)C1 (centres undefined) | -3.12
CC(C(=O)NCc1ccnc(N2CCN(C)CC2)c1)n1cccn1 (centres undefined) | -10.2
CCN(CC)C(=O)C1CCC2(CCNCC2)CO1 (centres undefined) | -146
c1cncc(OC[C@]23COC[C@H]2CN(Cc2ccsc2)C3)c1 | 14.7
c1cnc(NC2COC3(CCN(Cc4ccoc4)CC3)C2)nc1 (centres undefined) | 2.11
O=C(NCC1CCOCC1)[C@@H]1C[C@@H]2CCN(Cc3ccco3)C[C@H]2O1 | -8.09
CC(C)c1nn(C)c(N(C)C)c1CNCCC(=O)N(C)C | -6.02
Cn1cc(CN2CC[C@H]3O[C@@H](COCc4cccnc4)CC[C@H]32)cn1 | -73.8
CCCNCc1cn(C)nc1-c1cccnc1 | 6.36
COC1COC2(CCN(Cc3ccccc3F)CC2)C1 (centres undefined) | -5.58
Cc1cnc(N2CC[C@H]3[C@@H]2CCC(=O)N3c2ccccc2)nc1 | 4.15
